# Assay results taken from PubChem BioAssay.
# Unmarked numbers belong to inactive results. Records with an inconclusive call do not appear. Active and inactive are the calls of the source.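 Rule for the calls, unless noted: active = viability increase at or above a cutoff of the median across tested compounds plus 3 SD (cut at about 8.5% in these data, passing the limit was not always enough); inconclusive = some gains above the cutoff, reason not given; inactive = the rest.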
# How the values were obtained:
# [1] = S. cerevisiae growth inhibition in permissive medium (OD615), pilot counter-assay for S. cerevisiae lifespan shortening project, permissive growth control (AID 705;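 active = growth inhibition above 25% in both replicates, a cutoff set 3 SD above the mean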); details: OD615, 24 h, at 10 µM, active compounds read high
# Method in brief: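 Material: engineered DeaD yeast; compound dosing: one dose 10 µM, DMSO 0.25% final; measure: yeast growth inhibition indicated by reduced 24 h OD615; detection: OD615 turbidity read; incubation: cells pre-grown 4 h, then 24 h compound exposure, 30 °C humidified; medium: permissive synthetic complete medium with raffinose and galactose carbon sources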
# [2] = S. cerevisiae growth inhibition in restrictive medium, OD615, pilot screen, restrictive growth control, yeast lifespan reduction project (AID 706;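 active = growth inhibition above a set limit, 3 SD over mean compound inhibition, in both replicates, cut at about 43% in these data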;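 note: modified DeaD lifespan yeast strain shifted to restrictive glucose medium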); details: OD615, 48 h, at 10 µM, active compounds read high
# Method in brief: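 material = engineered S. cerevisiae DeaD strain | medium = glucose-based CSMM-D restrictive medium | times = 4 h pre-incubation, 48 h exposure at 30 °C | technique = OD615 absorbance reading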
# [3] = doxorubicin toxicity protection in MRP-1 cells – H69AR cells, CellTiter-Glo, duplicate, MRP-1 activator project, pilot screen (AID 807); details: H69AR viability with doxorubicin, CellTiter-Glo luminescence; at 10 µM; active compounds read high;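 note: compound pretreatment 18-22 h then 72 h combined with doxorubicin; 0% = doxorubicin alone and 100% = vehicle without doxorubicin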
# [4] = viability of HCT116 without oncogenic beta-catenin – human colon tumor cells, pilot screen (AID 823;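 active = cell viability at or below a set limit in both duplicate runs, the limit being the all-compound median minus 4 SD, cut at about 23% in these data, passing the limit was not always enough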;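 note: 0% = wells killed by 20 µM Hyamine and 100% = untreated DMSO cell wells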); details: HCT116 beta-catenin knockout viability, CellTiter-Glo, 60 h; at 10 µM; active compounds read low
# [5] = viability of PTEN-null HCT116 cells – cell-based, HCT116 clonal line, CellTiter-Glo, pilot screen (AID 824;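 active = viability at or below 27.92% in each of two runs, the all-compound median minus 4 SD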;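 note: 0% = 20 µM Hyamine control and 100% = vehicle cell control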); details: HCT116 PTEN-deleted viability, 60 h, at 10 µM, active compounds read low
# [6] = RAM pathway blockade in budding yeast – dse1pr::URA3 reporter, 5-FOA selection, pilot screen (AID 869;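 active = inhibition over a set limit, the all-compound mean plus 3 SD, in both replicate runs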;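 note: 0% = DMSO wells with no growth and 100% = 10 µM 1-NA-PP1 with full growth; RAM network block rescues cells from 5-FOA so hits raise OD615 growth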); details: S. cerevisiae dse1pr::URA3 5-FOA growth, OD615, 2 d; at 10 µM; active compounds read high; strain carries analog-sensitive mutant Cbk1 kinase
# [7] = RAM signaling pathway blockade in yeast – S. cerevisiae, Pdr1DBD-CYC8 efflux-inhibited sensitized strain, primary screen (AID 1298;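 active = RAM network inhibition above 8.4% in each of two replicates, 3 SD over the compound average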;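 note: 0% = DMSO untreated cells without growth and 100% = 10 µM 1-NA-PP1 full growth; higher means more yeast growth rescued from 5-FOA killing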); details: S. cerevisiae cbk1-as DSE1-URA3 strain, 5-FOA growth OD615, 2 d; at 50 µM; active compounds read high
SMILES,growth inhibition [1] [%],growth inhibition [2] [%],viability increase [3] [%],viability [4],viability [5],inhibition [6] [%],RAM network inhibition [7] [%]
COc1cc(NC(=O)c2cc3c(=O)n(C)c4ccccc4c3n2C)cc(OC)c1OC,1.8,7.94,-3.3,106%,95.7%,3.3,5.77
CCc1c(C(C)O)oc2ccc3c(C)cc(=O)oc3c12 (stereo unspecified),-9.42,2.23,-3.86,84.3%,82.2%,1.06,6.56
Cc1cc(OCC(=O)C(C)(C)C)c2c(C)c(C)c(=O)oc2c1,-18.8,-20.7,-6.01,79.9%,73.8%,0.31,6.85
O=C(c1ccc2nc(N3CCCCC3)sc2c1)N1CCN(Cc2ccc3c(c2)OCO3)CC1,2.12,1.62,1.03,54.2%,60.2%,0.76,1.12
Cc1ccc(CNC(=O)CCS(=O)(=O)c2cccc3nsnc23)cc1,-2.81,-1.48,-1.57,103%,104%,1.64,6.91
CCOc1ccc(S(=O)(=O)N2CCN(S(=O)(=O)c3ccc(OCC)cc3)C(C)C2)cc1 (stereo unspecified),-7.32,1.25,-5.22,93%,93.7%,1.27,6.32
O=C(c1cc2ccccn2n1)N1CCN(c2ccccn2)CC1,-2.62,7.25,2.16,103%,106%,0.94,4.4
CCOC(=O)N1CCN(C(=O)CSc2nnc(-c3ccc(C(C)(C)C)cc3)o2)CC1,-7.79,8.32,-1.07,85.2%,83.7%,0.505,1.1
CC(=O)c1c(NC(=O)C(C)C)nc(C)nc1-c1ccccc1,-6.5,-8.2,-0.66,98.4%,100%,1.69,-0.83
Cc1nn(-c2ccccc2)c(C)c1NC(=O)Cc1cccs1,-10.7,-4.28,-2.07,95.2%,92.1%,1.18,1.1
CCOc1ccc(C(=O)Nc2cc(=O)n(C)c(=O)n2C)cc1,-29.3,-26.3,-0.98,101%,97.5%,1.9,0.62
Cn1c(=O)[nH]c(=O)c2c1nc(N1CCCCCC1)n2CCSc1nc2ccccc2o1,-8.05,-7.14,-3.78,95.4%,91.3%,1.73,3.18
NC(=O)CC1NC(=O)c2ccccc21 (stereo unspecified),-11.7,-6.05,0.12,91.7%,100%,1.28,3.47
COc1ccc(OC)c(C2NC(=O)NC(C)=C2C(=O)Nc2ccc(C)cc2C)c1 (stereo unspecified),-7.68,4.14,0.67,101%,100%,1.77,2.4
Cc1nn(-c2ccccc2)c2c1C(c1ccccc1)C(C#N)=C(N)O2 (stereo unspecified),-13.1,-12.2,-2.62,91.3%,87.8%,2.24,10.5
CC(C)Nc1ncnc2c1cnn2-c1ccc(Cl)cc1,5.42,-5.25,-3.14,83.3%,72.6%,1.14,-0.94
Cc1cc(NC(=O)CN2CCCCC2C)nc2c1c(=O)oc1ccccc12 (stereo unspecified),4.45,-0.735,-0.4,102%,95.9%,1.36,0.77
CCN(CC)c1ccc(NC(=O)Cn2cc3c(n2)CCC(C)C3)c(C)c1 (stereo unspecified),2.12,1.57,2.97,80.4%,76.2%,0.835,-1.78
Cc1ccc(NS(=O)(=O)c2cc(C(=O)O)ccc2Cl)cc1,-5.58,-5.51,-1.55,100%,95.2%,1.16,7.99
O=S(=O)(Nc1ccc(-c2nc3cccnc3s2)cc1)c1cccs1,-4.44,-6.65,-1.73,110%,95.6%,1.79,3.74
Cc1coc2c(C)c3oc(=O)c4c(c3cc12)CCCC4,-10.3,-13.6,-5.04,81.3%,59%,2.46,5.02
CC1(C)C(c2ccc(Cl)cc2)=[N+]([O-])C2(CCCC/C2=N\O)N1O (stereo unspecified),-15.4,-4.64,1.21,96.5%,94.2%,0.555,6.93
N#CCc1ccc(NS(=O)(=O)c2ccc(N3CCCC3=O)cc2)cc1,-10.7,-7.71,-0.69,89.8%,88%,2.58,0.32
Cc1cc2n(c1)CCn1c(C)ccc1-2,18.4,14.5,-2.98,97.8%,96.9%,1.99,2.57

SMILES,growth inhibition [1] [%],growth inhibition [2] [%],viability increase [3] [%],viability [4],viability [5],inhibition [6] [%],RAM network inhibition [7] [%]
COc1ccccc1CNS(=O)(=O)c1ccc2c(c1)oc(=O)n2C,-4.47,-0.685,-0.99,101%,86.7%,0.795,0.32
Cc1ccc(-c2nc(CS(=O)CC(=O)NCCN3CCCC3)c(C)o2)cc1 (stereo unspecified),-8.03,-5.56,-2.7,86.4%,99.3%,0.18,0.43
O=C(NC1CCCCC1)N1CCCCCC1,1.12,-18,-0.52,96.6%,97.5%,0.64,3.56
CCc1ccc(C2CC(=O)NC(SCC(=O)OC(C)C)=C2C#N)cc1 (stereo unspecified),-13.8,-4.45,0.08,78.9%,79.5%,1.15,2.6
Cc1cc(=O)[nH]c(SCc2cc(=O)n3nc(C)sc3n2)n1,4.53,-7.55,-1,104%,96.5%,1.32,5.96
Cc1cc(C(=O)N2CCN(S(C)(=O)=O)CC2)sc1-c1ccccc1,-7.32,3.48,-2.61,94.9%,94%,3.19,6.22
CCc1ccccc1N1CSC2=C(C#N)C(c3ccccc3F)CC(=O)N2C1 (stereo unspecified),-2.74,35.3,-7.03,78.8%,76.5%,0.905,4.09
CC(C)n1c(NCc2cc(Cl)ccc2O)nc2ccccc21,-3.83,-7.78,-0.71,88.8%,87.9%,-0.06,1.06
CC1(C)C(=O)OC(C(=O)c2ccccc2)C(C)(C)C1=O (stereo unspecified),-7.95,-6.81,0.07,105%,94.8%,0.83,2.22
CCN(CC)S(=O)(=O)c1ccc(C(=O)OCCN2C(=O)CCC2=O)cc1,-4.98,10.3,0.48,102%,101%,0.755,4.16
COc1ccc(CN2CC34C=CC(O3)C(C(=O)O)C4C2=O)cc1 (stereo unspecified),-1.83,-0.315,-0.17,92.6%,97.1%,0.585,3.17
COc1ccc(-c2nc(C#N)c(NC(C)C)o2)cc1,-4.08,-2.25,-0.02,90.4%,93.8%,2.67,3.99
CCOc1ccc(N(CC(=O)N2CCc3ccccc32)S(=O)(=O)c2c(C)noc2C)cc1,-1.81,10.1,-5.12,65.7%,59.2%,3.63,2.47
CCOC(=O)NC(Nc1ncccn1)(C(F)(F)F)C(F)(F)F,0.98,-5.49,-3.34,94.4%,97.5%,1.17,0.47
Cc1noc(C(=O)NCc2cccnc2)c1Cl,-7.93,-8.18,1.31,110%,101%,0.865,5.93
Nc1nc2n(n1)C(c1ccccc1)CC(c1ccc(F)cc1)N2 (stereo unspecified),-2.32,16.9,-0.53,97.9%,98.2%,0.145,0.84
O=C(Cn1ncc2c(=O)oc3ccccc3c21)N1CCc2ccccc2C1,-12.5,-12.7,-1.69,103%,94.7%,0.645,-0.07
CC(=O)NC(CCS(C)(=O)=O)C(=O)Nc1cccc(Cl)c1Cl (stereo unspecified),-2.35,-13.9,-4.63,101%,97%,2.29,-0.83
CCN(CC)c1ccc(NC(=O)COc2ccc(C)cc2)cc1,-8.23,-15.4,0.42,93.6%,85.3%,0.255,0.45
CCOc1ccccc1Nc1cc(C)nc2nc(C)nn12,-11.9,-9.62,-2.37,104%,97.2%,1.67,-1.47
CC(=O)c1ccc(NC(=O)CSc2nnc(Cn3c(=O)sc4ccccc43)n2C)cc1,-0.18,14.4,-1.49,100%,101%,0.83,3.42
CCCOc1ccc2ccccc2c1/C=N/n1c(C)nnc1-n1nc(C)cc1C,-5.19,1.04,-4.98,18.6% (active),19.6% (active),-0.29,-2.3
CCCCn1c(=O)cc(N2CCOCC2)[nH]c1=O,-16.3,-20.6,0.83,99.7%,94.3%,1.04,-0.95
Cn1c(=O)c2c(nc(NCc3ccccc3)n2Cc2ccc(F)cc2)n(C)c1=O,-2.42,-16.9,-5.47,65.9%,54.1%,2.54,3.33
